Assay results reported in ChEMBL document CHEMBL6134787, “Fexinidazole optimization: enhancing anti-leishmanial profile, metabolic stability and hERG safety” (RSC Med Chem, 2024).

Key:
[1] = test system: Leishmania amazonensis; assay: Antileishmanial activity against wild type Leishmania amazonensis LV78 promastigotes […] assessed as inhibition of parasite growth incubated for 72 hrs by automatic microtiter plate reader analysis; assay type: functional, organism-based
How it was run: (§1)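 Promastigotes were grown in Schneider's medium (4 mM glutamine, gentamicin, 10% heat-inactivated FBS, pH 6.9, 27 °C). Cells were seeded at 1.5 × 10^5/well and exposed to a concentration series for 72 h at 27 °C.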

[2] = test system: Leishmania braziliensis; assay: Antileishmanial activity against wild type Leishmania braziliensis UA847 promastigotes […] assessed as inhibition of parasite growth incubated for 72 hrs by automatic microtiter plate reader analysis; assay type: functional, organism-based; how it was run: as §1
[3] = test system: Leishmania major; assay: Antileishmanial activity against wild type Leishmania major FV1 promastigotes […] assessed as inhibition of parasite growth incubated for 72 hrs by automatic microtiter plate reader analysis; assay type: functional, organism-based; how it was run: as §1
[4] = test system: Leishmania donovani; assay: Antileishmanial activity against wild type Leishmania donovani HU3 promastigotes […] assessed as inhibition of parasite growth incubated for 72 hrs by automatic microtiter plate reader analysis; assay type: functional, organism-based
[5] = test system: Leishmania donovani; assay: Antileishmanial activity against miltefosine resistant Leishmania donovani HU3MILR40 promastigotes […] assessed as inhibition of parasite growth incubated for 72 hrs by automatic microtiter plate reader analysis; assay type: functional, organism-based
How it was run: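 Promastigote (free parasite) assay: Schneider's Drosophila medium with 4 mM glutamine, 25 μg mL−1 gentamicin, 10% heat-inactivated FBS, pH 6.9, 27 °C. 1.5 × 10^5 promastigotes per well exposed to a concentration series for 72 h at 27 °C.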

[6] = Cytotoxicity against mouse L929 cells assessed as inhibition of cell growth incubated for 72 hrs by MTS assay; assay type: toxicity, cell-based
How it was run: (§2)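 Cells in DMEM + 10% heat-inactivated FBS with penicillin/streptomycin at 37 °C, 5% CO2. They were seeded at 1 × 10^4/well and incubated with a concentration series for 72 h at 37 °C. Viability was read by MTS/PMS assay at 490 nm and IC50 derived.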

[7] = test system: RAW264.7; assay: Cytotoxicity against mouse RAW264.7 cells assessed as inhibition of cell growth incubated for 72 hrs by MTS assay; assay type: functional, cell-based; conditions: RAW264.7, 72 h; how it was run: as §2
[8] = biological target: T1, Voltage-gated inwardly rectifying potassium channel KCNH2 (Homo sapiens, UniProt Q12809); assay: Inhibition of human ERG stably overexpressed in HEK293 cells incubated for 30 mins by FLIPR assay; assay type: toxicity, cell-based; conditions: human, hek293, 0.5 h; time 30 min
T1 sequence (Q12809 whole entry): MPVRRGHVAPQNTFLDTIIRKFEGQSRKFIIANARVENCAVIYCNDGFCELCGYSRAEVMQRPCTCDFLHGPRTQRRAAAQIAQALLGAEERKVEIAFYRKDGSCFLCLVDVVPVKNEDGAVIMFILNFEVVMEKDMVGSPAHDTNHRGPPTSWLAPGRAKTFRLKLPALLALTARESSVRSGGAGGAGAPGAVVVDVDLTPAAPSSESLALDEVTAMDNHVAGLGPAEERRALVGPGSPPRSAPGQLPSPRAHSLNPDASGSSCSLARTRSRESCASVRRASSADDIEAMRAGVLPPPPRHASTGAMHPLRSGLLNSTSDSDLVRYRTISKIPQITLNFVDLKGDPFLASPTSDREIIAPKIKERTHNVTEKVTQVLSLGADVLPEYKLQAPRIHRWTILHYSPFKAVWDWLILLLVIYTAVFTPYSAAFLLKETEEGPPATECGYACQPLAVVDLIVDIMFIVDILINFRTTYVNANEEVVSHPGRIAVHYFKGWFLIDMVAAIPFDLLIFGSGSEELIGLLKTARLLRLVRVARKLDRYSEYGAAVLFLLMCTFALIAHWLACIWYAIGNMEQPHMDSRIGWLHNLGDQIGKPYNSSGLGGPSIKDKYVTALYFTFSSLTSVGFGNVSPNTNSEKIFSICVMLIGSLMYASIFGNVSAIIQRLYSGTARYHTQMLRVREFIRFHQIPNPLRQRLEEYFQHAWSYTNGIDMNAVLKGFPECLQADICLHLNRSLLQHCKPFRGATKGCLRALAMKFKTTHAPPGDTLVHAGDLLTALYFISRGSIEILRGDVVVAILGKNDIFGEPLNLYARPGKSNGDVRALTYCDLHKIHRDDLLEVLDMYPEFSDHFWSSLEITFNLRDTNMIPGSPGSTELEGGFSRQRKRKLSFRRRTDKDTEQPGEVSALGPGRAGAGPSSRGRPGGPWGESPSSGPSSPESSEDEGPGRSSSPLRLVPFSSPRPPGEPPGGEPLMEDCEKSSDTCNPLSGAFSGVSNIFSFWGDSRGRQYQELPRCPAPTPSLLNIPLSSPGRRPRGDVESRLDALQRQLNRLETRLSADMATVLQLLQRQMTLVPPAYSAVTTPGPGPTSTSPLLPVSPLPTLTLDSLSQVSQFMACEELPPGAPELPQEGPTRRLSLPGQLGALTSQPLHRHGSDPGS

[9] = Metabolic stability in rat liver microsome assessed as compound remaining at 20 uM measured after 32 mins in presence of NADP and GSH by HPLC analysis; assay type: ADME; conditions: liver microsomes, read-out: Stability
How it was run: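 Rat liver microsomes (final 2 mg/mL) in 50 mM phosphate pH 7.4 with 0.3 mM NADP+, 5.3 mM glucose-6-phosphate, G6PDH, 10 mM MgCl2 and 5 mM EDTA. 20 μM compound added at 37 °C. Aliquots at 0, 16 and 32 min were quenched in ice-cold acetonitrile and centrifuged. HPLC peak area at 254/280 nm was expressed relative to 0 min.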

[10] = Metabolic stability in rat liver S9 fraction assessed as compound remaining at 20 uM measured after 32 mins in presence of NADP and GSH by HPLC analysis; assay type: ADME, subcellular; conditions: read-out: Stability
How it was run: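 Rat liver S9 (final 4 mg/mL) in 50 mM phosphate pH 7.4 with NADPH-regenerating system (0.3 mM NADP+, 5.3 mM glucose-6-phosphate, G6PDH), 10 mM MgCl2 and 5 mM EDTA. Pre-warmed 10 min at 37 °C, then 20 μM compound and 5.5 μM GSH added. Samples taken at 0, 16 and 32 min were quenched in ice-cold acetonitrile. HPLC (254/280 nm) peak area was expressed relative to 0 min.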

[11] = Hepatotoxicity against mouse TAMH cells assessed as cell viability at 7.8 to 125 uM incubated for 24 to 48 hrs by MTT assay; assay type: toxicity, cell-based; conditions: dose lower 7.8 µM, time lower 24 hrs, dose upper 125 µM, time upper 48 hrs, read-out: Activity
How it was run: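 TAMH mouse liver cells in FCS-free DMEM/F12 with 5% PANEXIN NTA, 10 mM nicotinamide and gentamicin. Seeded at 20 000/well and attached 24 h at 37 °C, 5% CO2. DMSO-diluted compounds were applied for 24 or 48 h. MTT was added for 4 h, formazan dissolved in DMSO and A570 read. Viability was background-corrected and expressed relative to DMSO controls; mean ± SD, ≥3 experiments.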

[12] = test system: Leishmania amazonensis; assay: Antileishmanial activity against wild type Leishmania amazonensis LV78 amastigotes infected in mouse peritoneal macrophage assessed as inhibition of parasite growth incubated for 72 hrs by giemsa staining based analysis; assay type: functional, organism-based
How it was run: (§3)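 Mouse peritoneal macrophages (1 × 10^5/well on coverslips, DMEM + 10% heat-inactivated FBS, penicillin/streptomycin) adhered overnight at 37 °C, 5% CO2. They were infected overnight with late-log promastigotes at a 20:1 parasite:macrophage ratio. Cells were then treated with compound for 72 h at 37 °C and Giemsa-stained. Amastigotes per 100 macrophages were counted to derive IC50; mean ± SD of 3–4 independent experiments.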

[13] = test system: Leishmania braziliensis; assay: Antileishmanial activity against wild type Leishmania braziliensis UA847 amastigotes infected in mouse peritoneal macrophage assessed as inhibition of parasite growth incubated for 72 hrs by giemsa staining based analysis; assay type: functional, organism-based; how it was run: as §3
[14] = test system: Leishmania donovani; assay: Antileishmanial activity against wild type Leishmania donovani HU3 amastigotes infected in mouse peritoneal macrophage assessed as inhibition of parasite growth incubated for 72 hrs by giemsa staining based analysis; assay type: functional, organism-based
How it was run: (§4)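 Mouse peritoneal macrophages in DMEM + 10% heat-inactivated FBS, penicillin/streptomycin; 1 × 10^5 cells per well on coverslips, adhered overnight at 37 °C, 5% CO2, non-adherent cells washed off. Infected overnight with late-log promastigotes at parasite:macrophage 40:1. Compound exposure 72 h at 37 °C; Giemsa stain, amastigotes per 100 macrophages counted, IC50 derived; means ± SD of 3–4 independent experiments.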

[15] = test system: Leishmania donovani; assay: Antileishmanial activity against miltefosine resistant Leishmania donovani HU3MILR40 amastigotes infected in mouse peritoneal macrophage assessed as inhibition of parasite growth incubated for 72 hrs by giemsa staining based analysis; assay type: functional, organism-based; how it was run: as §4
[16] = Cytotoxicity against mouse peritoneal macrophage assessed as inhibition of cell growth incubated for 72 hrs by giemsa staining based analysis; assay type: toxicity; conditions: peritoneal macrophages
[17] = Hepatotoxicity against human HepG2 cells assessed as cell viability at 125 uM incubated for 48 hrs by MTT assay; assay type: toxicity, cell-based; conditions: HepG2 cells, read-out: Activity
How it was run: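 HEP-G2 cells in RPMI 1640 + 10% heat-inactivated FBS, penicillin/streptomycin. Seeded at 15 000/well and attached 24 h at 37 °C, 5% CO2. Compounds were serially diluted in DMSO, with 24 or 48 h exposure. MTT (2.5 mg/mL solution) was added for 4 h, formazan dissolved in DMSO and A570 read. Viability was background-corrected against DMSO-treated cell controls; mean ± SD, ≥3 experiments.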

[18] = biological target: hERG (KCNH2) (Homo sapiens, UniProt Q12809); assay: (§5) Inhibition of human ERG stably overexpressed in HEK293 cells assessed as remaining activity at 6 uM incubated for 30 mins by FLIPR assay; assay type: toxicity, cell-based; conditions: HEK293 cells stably overexpressing hERG, read-out: Activity
Chain of hERG (KCNH2) (Q12809 whole entry): as above
How it was run: (§6)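 HEK-293 cells stably expressing hERG, seeded at 60 000/well and grown 24 h. Compounds were added in DMSO (final 0.5%) and incubated 30 min in the dark. After 20 s baseline, Tl+ stimulus (3 mM) was added and fluorescence (ex 485/em 535 nm) recorded for 2.5 min.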

[19] = biological target: T1, Voltage-gated inwardly rectifying potassium channel KCNH2; assay: as §5; assay type: toxicity, cell-based; conditions: hek293, 0.5 h, 6 µM; how it was run: as §6

| Compound | IC50 [1] [µM] | IC50 [2] [µM] | IC50 [3] [µM] | IC50 [4] [µM] | IC50 [5] [µM] | IC50 at 72 h [6] [µM] | IC50 [7] [µM] | IC25 [8] [µM] | remaining at 32 min, 20 µM [9] [%] | remaining at 32 min, 20 µM [10] [%] | viability at up to 125 µM [11] [%] | IC50 [12] [µM] | IC50 [13] [µM] | IC50 [14] [µM] | IC50 [15] [µM] | IC50 at 72 h [16] [µM] | viability at 48 h, 125 µM [17] [%] | activity at 0.5 h, 6 µM [18] [%] | inhibition (INH) [19] |
| --- | --- | --- | --- | --- | --- | --- | --- | --- | --- | --- | --- | --- | --- | --- | --- | --- | --- | --- | --- |
| CSc1ccc(Cn2ccn3cc([N+](=O)[O-])nc3c2=O)cc1 | > 20 | > 20 | 8.9 | > 16.6 | > 20 | > 57.5 | 48.1 | > 2 | 93.1 | 100 | > 50 |  |  |  |  |  |  |  |  |
| Cn1c([N+](=O)[O-])cnc1C(=O)Nc1ccc(F)cc1C(F)(F)F | 4.5 | 2.3 | 1.2 | 8.1 | 12.2 | > 100 | > 100 | > 6.2 | 100 | 100 | > 50 | > 10 | > 10 | > 10 | > 10 | > 100 |  |  |  |
| CSc1ccc(C(=O)Nc2ccc3c(c2)B(O)OC3(C)C)cc1 | 3.6 | 4.4 | 3.9 | 11.9 | 15.4 | > 100 | 73.6 | > 6.2 | 8 | 61.3 | > 50 | > 10 | > 10 | > 10 | > 10 | > 100 | 54 | 66 |  |
| CSc1ccc(OCc2ncc(C#N)n2C)cc1 | > 20 | > 20 | > 20 | > 20 | > 20 | > 100 | > 99.8 | 27.1 | 8.2 | 82.6 | > 50 |  |  |  |  |  |  |  |  |
| CSc1ccc(NCc2ncc([N+](=O)[O-])n2C)cc1 | > 20 | > 20 | 9.5 | > 20 | 11.9 | > 100 | > 100 | 3.1 | 0 | 73.4 | > 50 |  |  |  |  |  |  | 48 |  |
| CSc1ccc(NC(=O)c2ncc([N+](=O)[O-])n2C)cc1 | > 20 | > 20 | 6.5 | > 20 | > 20 | > 100 | > 100 | > 3.1 | 0 | 6.9 | > 50 |  |  |  |  |  |  |  |  |
| Cn1c([N+](=O)[O-])cnc1C(=O)N1CCS(=O)(=O)CC1 | 13.3 | 12.2 | 3.4 | 7.5 | 13.7 | > 100 | > 100 | > 6.2 | 100 | 100 | > 50 |  |  |  |  |  |  |  |  |
| CS(=O)(=O)c1ccc(OCC2Cn3cc([N+](=O)[O-])nc3O2)cc1 (configuration not stated) | > 20 | > 20 | > 20 | > 20 | 4.5 | > 100 | > 100 | 15.2 | 100 | 100 | > 50 |  |  |  |  |  |  |  |  |
| Cn1c([N+](=O)[O-])cnc1CCc1ccc(S(C)(=N)=O)cc1 (configuration not stated) | > 20 | > 20 | 11.8 | > 20 | > 20 | > 100 | > 100 | 49.4 | 100 | 100 | > 50 |  |  |  |  |  |  |  |  |
| Cn1c([N+](=O)[O-])cnc1COc1ccc(S(C)(=N)=O)cc1 (configuration not stated) | 14.6 | 9.6 | 2.7 | 12.2 | 12.3 | > 100 | > 100 | > 100 | 100 | 100 | > 50 |  |  |  |  |  |  |  | Not_active |
| C[S+]([O-])c1ccc(C(=O)Nc2ccc3c(c2)B(O)OC3(C)C)cc1 (configuration not stated) | > 20 | > 20 | > 20 | > 16.8 | > 20 | > 100 | > 100 | 25.7 | 95.2 | 100 | > 50 |  |  |  |  |  | 54.2 |  | Not_active |
| COc1ccc(Cn2ccn3cc([N+](=O)[O-])nc3c2=O)cc1 | > 20 | > 20 | 6.9 | > 12.4 | > 18.5 | > 100 | > 100 | > 2 | 100 | 100 | > 50 |  |  |  |  |  |  |  |  |
| CSc1ccc(NC(=O)c2ncc([N+](=O)[O-])[nH]2)cc1 | > 20 | > 20 | > 20 | > 20 | > 13.9 | 84.7 | > 68.7 | > 12.5 | 18.4 | 68.2 | 56 |  |  |  |  |  |  |  | Not_active |
| CSc1ccc(CCc2ncc([N+](=O)[O-])n2C)cc1 | 27.2 | 17.5 | 9.1 | 12.5 | 7.1 | > 100 | > 91.7 | 9.8 | 0 | 47.5 | > 50 |  |  |  |  |  |  | 64 |  |
